Assay outcomes (PubChem)
ABHD4 inh = inhibitors of mouse ABHD4; Q8VD66; purified mABHD4, FP-Rh probe fluorescence polarization; inhibition, % at 8.92 µM; 370,000 tested, 0.54% active;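 active = inhibition exceeding the mean over every tested compound plus 3 SD, cut at about 30% in these data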;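 note: 0% = plate median of compound wells and 100% = S159A mutant with DMSO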
Target sequence (Q8VD66 whole entry, looked up): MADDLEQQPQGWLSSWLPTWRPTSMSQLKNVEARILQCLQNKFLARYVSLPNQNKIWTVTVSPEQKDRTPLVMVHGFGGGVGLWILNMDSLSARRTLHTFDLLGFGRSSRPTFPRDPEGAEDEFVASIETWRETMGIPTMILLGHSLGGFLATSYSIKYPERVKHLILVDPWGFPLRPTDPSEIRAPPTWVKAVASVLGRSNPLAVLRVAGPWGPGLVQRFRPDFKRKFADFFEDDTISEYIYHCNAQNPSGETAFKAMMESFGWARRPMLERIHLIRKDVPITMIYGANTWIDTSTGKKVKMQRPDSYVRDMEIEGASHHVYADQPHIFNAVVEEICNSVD
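Test system: mABHD4 protein | Buffer or medium: HEPES pH 7.0 buffer, 150 mM NaCl, 0.01% Pluronic F-127 | Probe or stimulus: FP-Rh fluorescent activity-based probe, added after compound pre-incubation | Timing: Pre-incubation 45 min, probe exposure 60 min, at 25 °C | Technique: Fluorescence polarization, excitation 525 nm, emission 598 nm, BODIPY TMR filters | Repeats: Single well per compound (singlicate)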
HTRA1 inhibitor = blocks human HTRA1 serine peptidase; Q92743; recombinant HTRA1, FP-rhodamine activity-based probe, fluorescence polarization; inhibition, % at 5.96 µM; 340,000 tested, 0.5% active; AID 504803; in the data active = inhibition above about 36%;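 note: 0% = enzyme with DMSO and 100% = wells lacking enzyme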
Target sequence (Q92743 whole entry, looked up): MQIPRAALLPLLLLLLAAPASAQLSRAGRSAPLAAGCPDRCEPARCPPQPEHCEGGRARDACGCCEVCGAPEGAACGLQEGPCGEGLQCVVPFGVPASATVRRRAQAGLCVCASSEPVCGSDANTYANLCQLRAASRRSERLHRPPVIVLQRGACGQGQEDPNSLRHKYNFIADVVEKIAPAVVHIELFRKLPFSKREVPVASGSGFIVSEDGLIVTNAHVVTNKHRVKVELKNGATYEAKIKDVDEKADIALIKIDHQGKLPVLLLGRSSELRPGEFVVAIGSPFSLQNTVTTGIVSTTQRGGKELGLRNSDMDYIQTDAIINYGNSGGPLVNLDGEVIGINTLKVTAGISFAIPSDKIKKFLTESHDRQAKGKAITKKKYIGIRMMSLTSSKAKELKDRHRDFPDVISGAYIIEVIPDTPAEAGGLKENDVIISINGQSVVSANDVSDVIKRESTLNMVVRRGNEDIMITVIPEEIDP
TCR-CD3 inh = human TCR-CD3 binding inhibition; TAMRA-labeled TCR probe fluorescence, biochemical; inhibition, % at 9.4 µM; 360,000 tested, 0.37% active; AID 651800; in the data active = inhibition above about 19%;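 note: recombinant mutant TCR 2C K166C tagged with TAMRA read by polarization; 0% = receptor in buffer alone and 100% = receptor with positive control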
SIAE inh = blocks human sialic acid acetylesterase; Q9HAT2; SIAE FP-Rh probe binding, fluorescence polarization; inhibition, % at 9.66 µM; 370,000 tested, 0.69% active;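 active = inhibition above a cutoff: mean of compounds within the control limits plus 3 SD of those, cut at about 17% in these data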;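 note: 0% = plate median of compound wells and 100% = probe without SIAE protein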
DDE Tn7 FP inh = DD(E)-Tn7 binding inhibition, primary FP screen | P02675 | FP displacement of FITC-Tn7 peptide from fibrin DD(E); 0% = median of compound wells per plate | 370,000 tested, 0.13% active | inhibition, % at 8.3 µM;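 active = inhibition above the mean of compounds falling within the control limits plus 3 SD of them, cut at about 14% in these data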;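 note: 0% = plate median of compound wells and 100% = 10 µM Aha-Tn7 peptide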
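Assay system: Human fibrin DD(E) protein | Medium: Tris buffer with calcium and detergent, pH 7.8 | Reagent: 0.1 µM fluorescent Tn7 | Compound dosing: Single point at 8.3 µM | Times: 10 min preincubation, 3 h with tracer, room temperature | Detection: Fluorescence polarization of the labelled Tn7 tracer | Controls: Aha-Tn7 high control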
DDE Tn6 FP inh = DD(E)-Tn6 binding inhibition, primary FP screen; Fibrin DD(E) TRITC-Tn6 fluorescence polarization displacement; AID 720509; inhibition, % at 8.3 µM; 370,000 tested, 0.21% active; P02675;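 active = inhibition above a per-campaign cutoff: mean of compounds within control limits plus 3 SD, cut at about 15% in these data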;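 note: 0% = median of all compound wells on the plate and 100% = blocking peptide control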
ABHD4 confirm = confirmation of mouse ABHD4 inhibitors | 1,800 tested, 55% active | shares compounds with ABHD4 inh | inhibition, % at 8.92 µM | purified mABHD4, FP-Rh probe fluorescence polarization | AID 720658;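 active = mean inhibition across replicates above the hit cutoff set in the primary screen, cut at about 30% in these data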;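 note: 0% = wild-type ABHD4 with DMSO and 100% = catalytically dead S159A mutant with DMSO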
* marks the source's active call; other numbers are inactive results; · = not tested or not shown. A selection: hits, their analogues and other compounds. The true share with any hit is near 1.8%.

SMILES | ABHD4 inh | HTRA1 inhibitor | TCR-CD3 inh | SIAE inh | DDE Tn7 FP inh | DDE Tn6 FP inh | ABHD4 confirm
CC1CCN(c2ccc(C(=O)O)cc2NS(=O)(=O)c2ccc(Br)cc2)CC1 | 39.4* | -9.6 | -3.3 | 7.4 | 1.9 | -1.7 | 31.0*
CN(C)/C=C/c1oc2ccc(O)cc2c1[N+](=O)[O-] | 32.4* | 4.4 | 0.9 | -2.1 | 1.1 | -14.9 | 5.0
Cn1nc([N+](=O)[O-])c(C(C#N)c2ccccn2)c(Cl)c1=O (stereo not drawn) | 16.8 | 10.2 | 4.1 | 8.6 | 1.2 | 1.4 | ·
Cc1ccc2c(c1)N(C(=O)CCC(=O)NCCCN1CC(C)CC(C)C1)CCO2 (stereo not drawn) | -0.6 | -3.3 | 0.0 | 6.8 | 4.8 | -3.4 | ·
CN(C(=S)Nc1ccc(SC(F)F)cc1)c1ccc(O)cc1 | 44.6* | 31.5 | 4.4 | 16.7 | -3.1 | 2.1 | -3.7
NS(=O)(=O)c1ccc(-c2ccc(/C=C3\SC(=S)N(C4CCS(=O)(=O)C4)C3=O)o2)cc1 (stereo not drawn) | 29.7* | 5.1 | -14.4 | 2.7 | -1.5 | 2.9 | -7.0
S=C(Nc1ccc(Cl)c(Cl)c1)NC1CCCCC1 | · | -18.0 | · | · | · | · | ·
CCc1nc2ccc(C(=O)Nc3cc(-c4ccccc4)ccc3OC)cn2c1N(CC)Cc1cccc(Br)c1 | 30.6* | · | 1.8 | 1.8 | -3.0 | -3.6 | 26.8
CC1CCN(c2ccc(C(=O)O)cc2NS(=O)(=O)c2ccc(Cl)s2)CC1 | 37.7* | · | · | 5.9 | 2.2 | 1.2 | 43.8*
COCCn1ccc2c(OCC(=O)NCCc3ccccc3)cccc2c1=O | 2.0 | -5.3 | 1.4 | 1.9 | 1.9 | 5.4 | ·
CN(C(=S)Nc1cccnc1)c1ccc(O)cc1 | 47.1* | 21.5 | 14.8 | 12.1 | -0.4 | -1.5 | 7.4
Cc1cc(NC(=O)Cc2cn(Cc3ccccc3)c3ccccc23)ccc1Oc1cccnc1 | -19.1 | · | -0.4 | -16.1 | 5.7 | -14.4 | ·
Oc1ccc(/C=N/Nc2nc(N3CCCC3)nc(N3CCCC3)n2)cc1O | 29.9* | 27.3 | 5.1 | 6.6 | -1.4 | -2.2 | 24.6
Oc1ccc(NC(=S)N=Nc2c(O)[nH]c3ccc(Br)cc23)cc1 | 30.4* | 8.7 | -1.5 | 8.4 | 8.0 | -6.1 | 32.8*
CC1OC(CC(=O)O)CC2=C1C(=O)c1c(O)cccc1C2=O (stereo not drawn) | 39.8* | 19.2 | -4.8 | 6.2 | 3.5 | 5.8 | 44.0*
COc1ccc(S(=O)(=O)N(CC(=O)N2CCN(c3ccccc3)CC2)c2ccccc2)cc1 | -1.5 | 4.2 | 8.5 | -1.9 | -0.7 | -1.1 | ·
OC(c1ccccc1)(c1ccccc1)C1CCN(CCCOc2ccc(-c3ccncc3)cc2)CC1 | 2.8 | · | 1.0 | -5.0 | 4.0 | 1.8 | ·
CCOc1ccc(/C=N/NC(=S)NC2CC3C=CC2C3)cc1 (stereo not drawn) | -5.3 | · | 1.2 | 3.3 | 3.1 | -1.6 | ·
COc1ccc(/C=N/NC(=O)c2nn(-c3ccccc3)c(=O)c3c(N)scc23)cc1 | 45.7* | 21.4 | 7.3 | 11.3 | -1.2 | -1.8 | 26.7
CCCn1c(=O)c(C(=O)NCCc2ccc(OC)cc2)c(O)c2ccccc21 | -10.4 | -18.2 | 10.0 | -0.5 | -0.8 | 6.7 | ·
COCCNC(=O)C(=O)Nc1cc2c3c(c1)CCC(=O)N3CCC2 | 2.4 | 5.7 | 0.4 | 7.1 | -2.2 | -4.0 | ·
Cc1sc2ncnc(N3CCC(C(=O)N(CC(C)C)c4nc5ccccc5s4)CC3)c2c1C | -1.2 | -1.5 | 5.2 | -3.8 | 0.5 | -9.0 | ·
CC(C)(C)c1ccc(C(=O)N/C(=C\c2cccc([N+](=O)[O-])c2)C(=O)Nc2cccc(C(=O)O)c2)cc1 | 33.3* | -26.7 | 0.6 | -2.5 | -7.9 | -6.7 | 31.2*
CCCCNC(=O)CCn1nc(-c2ccccc2)ccc1=O | 4.3 | -0.2 | 5.0 | 2.5 | 9.7 | 4.1 | ·
O=S1(=O)c2ccccc2N=NN1Cc1ccc(Cl)cc1 | 45.6* | 11.2 | -0.6 | 12.6 | 0.2 | -4.5 | 54.0*
SMILES | ABHD4 inh | HTRA1 inhibitor | TCR-CD3 inh | SIAE inh | DDE Tn7 FP inh | DDE Tn6 FP inh | ABHD4 confirm
O=S(=O)(c1ccc2ccccc2c1)N1CCOCC1 | -2.4 | 0.9 | 7.5 | 2.8 | 1.7 | -5.6 | ·
O=C(O)c1cc(NN=Nc2cccc([N+](=O)[O-])c2)cc([N+](=O)[O-])c1 | 69.0* | -3.6 | 1.8 | -17.5 | -2.4 | -5.9 | 73.2*
CCN(CC)c1ccc(C(=C2C=CC(=[N+](CC)CC)C=C2)c2ccccc2)cc1 | 71.0* | 19.9 | 5.1 | 13.1 | -1.4 | -10.9 | 102.7*
CS(=O)(=O)N(CC(=O)N1CCCCCC1)c1cc(Cl)ccc1Cl | 2.7 | 0.2 | 1.0 | -7.8 | -1.2 | 3.7 | ·
Nc1ccc2cc3ccc(N)cc3nc2c1 | 32.0* | · | · | 11.3 | 4.3 | 1.7 | 28.0
Oc1ccc(Br)cc1C=Nc1ccc2c3c(cccc13)CC2 | 54.8* | 20.0 | 14.0 | 7.1 | 8.2 | 10.3 | 22.0
CSC[C@H]1CN(c2ccccc2)C(=O)[C@@H]1CC(=O)Nc1ccc(Br)cc1 | -0.9 | -7.2 | -0.1 | -2.5 | -6.5 | -4.0 | ·
CNC[C@H](CC1CCCCC1)NC[C@H](Cc1ccccc1)NCCC12CC3CC(CC(C3)C1)C2 | 48.3* | -4.9 | -5.7 | 1.8 | 2.7 | 1.2 | 74.8*
CC1(C)C2CCC(C2)C1(C)NC(=O)CNC1CCCCC1 (stereo not drawn) | 8.6 | 5.4 | 6.6 | -0.1 | -6.3 | -7.3 | ·
COc1ccccc1NC(=O)COC(=O)c1cnc(C)cn1 | 2.1 | 12.3 | 5.8 | 4.1 | 7.0 | 3.1 | ·
O=C(C=Cc1ccco1)c1ccco1 | 31.9* | 8.9 | 0.7 | 3.2 | -0.5 | 5.8 | 12.1
COc1cccc(C(NC(C)=O)c2nc(-c3cccc(C(C)C)c3)cs2)c1 (stereo not drawn) | -12.3 | · | -1.7 | -6.2 | 1.9 | -1.9 | ·
COc1ccc(N2CCN(C(=O)COCC(=O)O)CC2)cc1 | 6.2 | 5.2 | 5.9 | -3.8 | -13.0 | 0.0 | ·
COc1ccccc1CNc1nc(NCCOc2ccccc2)c2sccc2n1 | 37.1* | · | 9.8 | 6.3 | 5.5 | -3.8 | 40.4*
Cc1ccc2nc(COC(=O)c3cnccn3)cc(=O)n2c1 | 3.3 | 7.4 | -2.3 | -3.0 | -1.6 | 3.8 | ·
COc1cccc(C=Nc2ccc(N3CCOCC3)cc2)c1O | 19.6 | 17.4 | 4.3 | 9.0 | 3.7 | -3.3 | ·
c1ccc(-c2nc(-c3ccccn3)nc(-c3ccccn3)n2)nc1 | 35.4* | 1.7 | 0.8 | -0.8 | 2.8 | 2.2 | 46.8*
O=C(CSC1=NNC(c2ccccn2)S1)Nc1ccc(C(F)(F)F)cc1 (stereo not drawn) | 38.9* | 19.6 | 0.6 | -3.3 | -3.2 | -0.5 | -9.2
CCOc1ccccc1NC1=CC(=O)CC(c2ccccc2)C1 (stereo not drawn) | 36.8* | -16.6 | -10.2 | -2.8 | -4.3 | 3.1 | -5.8
